According to paper PMC7884954 (International Journal of Nanomedicine, 2021):

Experiments:
[1] = tested on: female albino (BALB/c) mice; experiment: In vivo acute toxicity: body visceral index; conditions: i.v., post 7 days
How it was run: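 Female BALB/c mice (30–35 g, 8–10 weeks; 22 ± 2 °C, 12 h light/dark) were randomised into 6 groups of 3. Free drugs in 0.1% DMSO, formulations or saline were given i.v. via tail vein as two equal doses on days 1 and 3 (mTHPC 0.15 mg.kg−1, THP 5 mg.kg−1 equivalent). On day 7, after cervical dislocation, heart, kidney, liver and lungs were washed in saline and weighed. Organ-to-body weight index was compared with controls; mean ± S.D.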

SK-OV-3 cells [2] = experiment: Assessment of reactive oxygen species; assay type: cell-based, human; conditions: mTHPC 5 µM, THP 50 µM, 4 h, light dose 0.5 J.cm^−2 vs dark
How it was run: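 SK-OV-3 cells (IMDM, 10% FCS, non-essential amino acids, 37°C, 7% CO2) were seeded at 25,000/well overnight and washed with DPBS pH 7.4 containing Ca2+/Mg2+. They were loaded with 25 µM H2DCFDA for 1 h at 37 °C, washed, then exposed to free drug or formulation for 4 h at 37°C. After medium exchange, cells were irradiated at 652 nm, lysed, and read at λex 485/λem 520 nm.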

[3] = tested on: female albino (BALB/c) mice; experiment: In vivo acute toxicity: serum biochemical analysis; conditions: i.v., after 7 days
How it was run: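 Female BALB/c mice (30–35 g, 8–10 weeks) were used in groups of 3. Free drugs in 0.1% DMSO, formulations or saline were given i.v. via tail vein as two equal doses on days 1 and 3 (mTHPC 0.15 mg.kg−1, THP 5 mg.kg−1 equivalent). On day 7, blood was drawn under anesthesia by thoracic puncture and spun at 1200x g for 10 min. Supernatant was stored at −20 °C and then analysed on a serum biochemistry analyzer.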

Ex vivo hemolysis assay = conditions: human, washed red blood cells (RBC suspension diluted 1:50), pH 7.4
How it was run: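 Donor blood in EDTA was spun at 500× g for 5 min. RBCs were washed three times in DPBS pH 7.4, then diluted 1:50 in PBS. The suspension was incubated with test formulations in V-bottom plates for 1 h at 37 °C with orbital shaking. After centrifugation, supernatant absorbance was read at 540 nm. Triton X-100 defined 100% hemolysis, with saline as the other control. Triplicates, mean ± S.D.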

SK-OV-3 cells [4] = experiment: In vitro genotoxicity, alkaline comet assay; assay type: cell-based, human; conditions: SK-OV-3, 4 h, equitoxic dose, light dose 0.05 Jcm^−2
How it was run: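 SK-OV-3 cells (100,000/well, six-well plate) adhered overnight, then treated with test formulations for 4 h at 37 °C. After a medium change, cells were irradiated at an equitoxic light dose giving 80% viability and returned for 12 h. Cells were trypsinised, washed twice in PBS, set to 80,000 cells/mL and embedded in 1% low-melting agarose. Slides were ethanol-fixed (70%, 20 min), SYBR Safe-stained and viewed by fluorescence microscopy; 50 comets scored per formulation.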

blood plasma = experiment: Activated partial thromboplastin time test
How it was run: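 Plasma was separated from fresh blood by centrifugation at 5000x g for 5 min. It was mixed with an equal volume of test formulation and aPTT reagent, and coagulation was activated with pre-warmed […] CaCl2. Clotting time (s) was recorded spectrophotometrically on a coagulation analyzer, […]. Triplicates, mean ± S.D.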

SK-OV-3 cells [5] = experiment: Cellular uptake pathway analysis with chlorpromazine and Filipin-III; assay type: cell-based, human; conditions: 30 µM chlorpromazine, 15 µM Filipin III, light dose 0.5 Jcm^−2
How it was run: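 SK-OV-3 cells seeded at 10,000/well, adhered overnight (37 °C, 5% CO2), washed in PBS with Ca2+/Mg2+. Pre-incubated 1 h with chlorpromazine (30 µM) or Filipin III (15 µM), then exposed to test formulations or free drugs in DMSO (photosensitiser 1.5 µM, chemotherapeutic 50 µM) for a total of 4 h. Medium replaced, irradiated 0.50 J.cm−2, MTT after 24 h; un-irradiated dark control.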

SK-OV-3 cells [6] = experiment: In vitro cytotoxicity; assay type: cell-based, human
How it was run: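 SK-OV-3 cells (IMDM, 10% FCS, non-essential amino acids, 37°C, 7% CO2) were seeded at 10,000/well and left to adhere overnight. They were exposed to a concentration series of free drug (in DMSO) or formulations for 4 h, then switched to fresh medium without irradiation (dark). Next day, MTT (2 mg.mL−1) was added for 4 h, formazan was dissolved in DMSO, and A570 was read. Untreated cells were set as 100%. Three independent experiments; IC50 from non-linear fit.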

[7] = tested on: female albino (BALB/c) mice; experiment: In vivo acute toxicity: histopathological examinations; conditions: i.v., after 7 days, H&E stain
How it was run: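 Female BALB/c mice (30–35 g, 8–10 weeks) were randomised to 6 groups (n=3) and given test formulations i.v. via tail vein as two equal doses on days 1 and 3; the saline group was the control. OECD 425 was followed except for the i.v. route. At day 7 mice were killed by cervical dislocation. Heart, liver, kidney and lungs were saline-washed, sectioned by rotary microtome, H&E-stained and examined by light microscopy.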

Compound: Oc1cccc(-c2c3nc(c(-c4cccc(O)c4)c4ccc([nH]4)c(-c4cccc(O)c4)c4nc(c(-c5cccc(O)c5)c5ccc2[nH]5)CC4)C=C3)c1 [mTHPC, 5, 10, 15, 20-tetrakis (3-hydroxyphenyl) chlorin]
- Visceral body index: kidney weight vs control group [1]: slight increase in the organ weight
- Intracellular ROS production (SK-OV-3 cells [2]): increased levels of intracellular ROS
- ALT level vs control group [3]: increased
- AST level vs control group [3]: slightly higher
- Bilirubin level vs control group [3]: slightly higher
- Creatinine level vs control [3]: increased
- Total protein level [3]: slight increase
- hemolysis at 1 h (Ex vivo hemolysis assay): 14%
- DNA damage class (olive tail moment, comet assay) (SK-OV-3 cells [4]): class-II (class-II damage (5–20%; low damage))
- aPTT coagulation time (blood plasma): 60.2 s
- Cellular uptake mechanism (SK-OV-3 cells [5]): None of the inhibitors was able to minimize the uptake
- Reduction of cell viability (dark toxicity) (SK-OV-3 cells [6]; SK-OV-3, without irradiation, highest mTHPC concentration 5 µM): 18.51 ± 1.87%

Compound: COc1cccc2c1C(=O)c1c(O)c3c(c(O)c1C2=O)C[C@@](O)(C(=O)CO)C[C@@H]3O[C@H]1C[C@H](N)[C@H](O[C@@H]2CCCCO2)[C@H](C)O1 [THP, [2″R]‐4′‐O‐tetrahydropyranyl‐doxorubicin]
- Visceral body index: kidney weight vs control group [1]: slight increase in the organ weight
- Visceral body index: liver weight vs control group [1]: highest increase
- Intracellular ROS production (SK-OV-3 cells [2]): no significant difference in the ROS levels
- ALP level vs control group [3]: highest increase
- ALT level vs control group [3]: increased
- AST level vs control group [3]: highest level
- Bilirubin level vs control group [3]: slightly higher
- Creatinine level vs control [3]: increased
- Total protein level [3]: slight increase
- Uric acid level vs control group [3]: moderately increased
- hemolysis at 1 h (Ex vivo hemolysis assay): 20%
- DNA damage class (olive tail moment, comet assay) (SK-OV-3 cells [4]): class-II (class-II damage (5–20%; low damage))
- aPTT coagulation time (blood plasma): 127.7 s
- Histopathology: kidney [7]: signs of necrosis, apoptosis, as well as congestion of the renal tissue
- Histopathology: liver [7]: some signs of the apoptotic cells with fibrosis, pyknosis (condensation of nuclei due to apoptosis) and hepatic lesions
- Histopathology: lungs [7]: small changes in the lung′s histology with the breakage of the lung′s fiber
- Cellular uptake mechanism (SK-OV-3 cells [5]): None of the inhibitors was able to minimize the uptake
- Cytotoxicity (reduction in cell viability) (SK-OV-3 cells [6]; SK-OV-3, dose of 100 µM, no irradiation): 72.26 ± 5.40%
